Source: ChEMBL document CHEMBL3352728, “Synthesis and biological evaluation of 1,2,3-triazole linked aminocombretastatin conjugates as mitochondrial mediated apoptosis inducers” (Bioorg Med Chem, 2014)
Calls of active or inactive are those of the source. No cut-off for these calls is given here.

Legend:
MCF7 = assay: Cytotoxicity against human MCF7 cells after 48 hrs by MTT assay; format: functional, cell-based; conditions: MCF7, 48 h
How it was run: (§1)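 MTT assay. Cells seeded at 1×10^4 per well in DMEM with 10% FBS and grown 24 h at 37 °C under CO2. Compounds diluted in medium, vehicle control included, 48 h exposure. MTT (5 mg/mL stock) added for 4 h, formazan dissolved in DMSO, absorbance read at 570 nm. IC50 taken as the average of three independent experiments.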

HepG2 = assay: Cytotoxicity against human HepG2 cells after 48 hrs by MTT assay; format: functional, cell-based; conditions: HepG2, 48 h; how it was run: as §1
ACHN = assay: Cytotoxicity against human ACHN cells after 48 hrs by MTT assay; format: functional, cell-based; how it was run: as §1
HeLa = assay: Cytotoxicity against human HeLa cells after 48 hrs by MTT assay; format: functional, cell-based; how it was run: as §1
A549 [1] = assay: Cytotoxicity against human A549 cells after 48 hrs by MTT assay; format: functional, cell-based; conditions: A549, 48 h; how it was run: as §1
Tubulin (Homo sapiens) [2] = target: T1, Tubulin (Homo sapiens) (UniProt P68371+Q9H4B7+P0DPH7+P68366+Q13509+Q71U36+P04350+Q3ZCM7+P07437+P68363+Q9BQE3+Q6PEY2+Q13885+Q9BVA1+Q9BUF5); assay: Binding affinity to tubulin (unknown origin) incubated for 60 mins by colchicine competition assay; format: protein-complex assay
How it was run: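 Tubulin (3 μM) incubated with test agents (5, 10, 15, 20 μM) with and without 3 μM colchicine in 30 mM Tris buffer, 60 min at 37 °C. Tubulin–colchicine fluorescence read at ex 350/em 435 nm. Compound-alone signal subtracted from the compound+colchicine signal, Tris blank subtracted, values normalized to DMSO control. CA-4 positive control, taxol negative control.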

A549 [3] = assay: Induction of cell cycle arrest in human A549 cells assessed as accumulation at S phase at 25 nM after 48 hrs by propidium iodide staining based flow cytometry (reference value: 4.69%); format: functional
A549 [4] = assay: Induction of apoptosis in human A549 cells assessed as caspase-3 activation at 50 nM incubated for 48 hrs by ELISA method; format: functional
How it was run: (§2)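 A549 cells treated 48 h at 25 or 50 nM, with CA-4 at 50 nM as reference. Cells pelleted, PBS-washed, lysed 15 min and centrifuged. Supernatant assayed with a colorimetric caspase-3 kit. Mean ± SD from two experiments, each in triplicate.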

A549 [5] = assay: Induction of mitochondrial membrane potential loss in human A549 cells at 25 nM incubated for 48 hrs by JC1 dye staining based fluorescence assay; format: functional, cell-based
How it was run: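 A549 cells exposed to 25 nM for 48 h, then loaded with JC-1 for 20 min at 37 °C. JC-1 green monomer emission (525 nm) compared with red aggregate emission (590 nm) to read depolarization. CA-4 at 25 nM included.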

A549 [6] = assay: Induction of cell cycle arrest in human A549 cells assessed as accumulation at G0/G1 phase at 50 nM after 48 hrs by propidium iodide staining based flow cytometry (reference value: 87.75%); format: functional
A549 [7] = assay: Induction of apoptosis in human A549 cells assessed as nuclear fragmentation at 25 nM incubated for 48 hrs by Hoechst staining based fluorescent microscopy; format: functional, cell-based
How it was run: (§3)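 A549 cells, 10,000 per coverslip, cultured 24 h, then exposed to 25 nM for 48 h. Stained with Hoechst 33258 (0.5 mg/mL) for 30 min at 37 °C and washed in PBS. Random fields imaged by fluorescence microscopy and scored qualitatively for chromatin condensation, nuclear fragmentation and apoptotic bodies.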

A549 [8] = assay: Induction of cell cycle arrest in human A549 cells assessed as accumulation at G2/M phase at 25 nM after 48 hrs by propidium iodide staining based flow cytometry (reference value: 6.15%); format: functional
A549 [9] = assay: Induction of cell cycle arrest in human A549 cells assessed as accumulation at S phase at 50 nM after 48 hrs by propidium iodide staining based flow cytometry (reference value: 4.69%); format: functional
A549 [10] = assay: Induction of DNA fragmentation in human A549 cells at 25 nM incubated for 48 hrs by agarose gel electrophoresis method; format: functional, cell-based
How it was run: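 A549 cells (1×10^6) plated for 24 h, then exposed to 25 nM for 48 h. Cells pelleted and lysed. Lysate treated with SDS and RNase A for 2 h at 56 °C, then proteinase K for 2 h at 37 °C. DNA precipitated with ammonium acetate and cold ethanol, redissolved in TE buffer, and laddering run on 2% agarose gel.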

Tubulin = assay: Inhibition of tubulin (unknown origin) polymerization incubated for 1 hr by fluorescence assay; format: protein-complex assay, Homo sapiens
A549 [11] = assay: Induction of ROS generation in human A549 cells at 25 nM incubated for 48 hrs by DCFH-DA staining based fluorescence assay; format: functional, cell-based
How it was run: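 A549 cells exposed to 25 nM for 48 h, then loaded with 5 μM DCFH-DA for 30 min at 37 °C. DCF fluorescence read at ex 485/em 530 nm. CA-4 at 25 nM run in parallel.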

A549 [12] = assay: Induction of apoptosis in human A549 cells assessed as caspase-3 activation at 25 nM incubated for 48 hrs by ELISA method; format: functional; how it was run: as §2
A549 [13] = assay: Induction of cell cycle arrest in human A549 cells assessed as accumulation at G2/M phase at 50 nM after 48 hrs by propidium iodide staining based flow cytometry (reference value: 6.15%); format: functional
A549 [14] = assay: Induction of microtubule network disruption in human A549 cells at 25 nM incubated for 48 hrs by immunohistochemistry; format: cell-based
How it was run: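 A549 cells on glass coverslips exposed to 25 nM for 48 h, with CA-4 at 25 nM in parallel. Fixed in 3% paraformaldehyde/0.02% glutaraldehyde and permeabilized in methanol overnight at 4 °C. Blocked with 1% BSA, stained with mouse anti-tubulin primary and FITC-labelled anti-mouse IgG, and examined by fluorescence microscopy for microtubule network integrity.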

A549 [15] = assay: Induction of cell cycle arrest in human A549 cells assessed as accumulation at subG1 phase at 50 nM after 48 hrs by propidium iodide staining based flow cytometry (reference value: 1.41%); format: functional
A549 [16] = assay: Induction of apoptosis in human A549 cells assessed as chromatin condensation at 25 nM incubated for 48 hrs by Hoechst staining based fluorescent microscopy; format: functional, cell-based; how it was run: as §3
Tubulin (Homo sapiens) [17] = target: T1, Tubulin (Homo sapiens); assay: Inhibition of tubulin (unknown origin) polymerization at 3 uM incubated for 1 hr by fluorescence assay; format: protein-complex assay
How it was run: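 Fluorescence-reporter tubulin polymerization kit. PEM buffer with […], compounds at 3 μM final concentration. Fluorescence followed at ex 360/em 420 nm for 1 h at 37 °C. CA-4 positive control. Mean ± SD from two experiments, each in triplicate.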

A549 [18] = assay: Induction of apoptosis in human A549 cells assessed as apoptotic bodies level at 25 nM incubated for 48 hrs by Hoechst staining based fluorescent microscopy; format: functional, cell-based; how it was run: as §3
A549 [19] = assay: Induction of cell cycle arrest in human A549 cells assessed as accumulation at subG1 phase at 25 nM after 48 hrs by propidium iodide staining based flow cytometry (reference value: 1.41%); format: functional
A549 [20] = assay: Induction of cell cycle arrest in human A549 cells assessed as accumulation at G0/G1 phase at 25 nM after 48 hrs by propidium iodide staining based flow cytometry (reference value: 87.75%); format: functional

Structure (SMILES)	IC50 (MCF7)	IC50 (HepG2)	IC50 (ACHN)	IC50 (HeLa)	IC50 (A549 [1])	other results
COc1cc(/C=C\c2cc(OC)c(OC)c(OC)c2)cc(NC(=O)c2cn(Cc3ccc(F)cc3)nn2)c1OC	897 nM	1360 nM	3090 nM	320 nM	66 nM	
COc1ccc(Cn2cc(C(=O)Nc3c(/C=C\c4cc(OC)c(OC)c(OC)c4)ccc(OC)c3O)nn2)cc1	2620 nM	1200 nM	5890 nM	3540 nM	1450 nM	
COc1ccc(/C=C\c2cc(OC)c(OC)c(OC)c2)cc1NC(=O)c1cn(Cc2cccc(Oc3ccccc3)c2)nn1	4190 nM	3720 nM	5740 nM	3230 nM	2570 nM	
COc1ccc(/C=C\c2cc(OC)c(OC)c(OC)c2)cc1NC(=O)c1cn(Cc2cc(OC)c(OC)c(OC)c2)nn1	1510 nM	620 nM	2040 nM	190 nM	89 nM	
COc1cccc(Cn2cc(C(=O)Nc3c(/C=C\c4cc(OC)c(OC)c(OC)c4)ccc(OC)c3O)nn2)c1	1940 nM	1950 nM	9510 nM	4570 nM	1620 nM	
COc1ccc(/C=C\c2cc(OC)c(OC)c(OC)c2)c(NC(=O)c2cn(Cc3cccc(Oc4ccccc4)c3)nn2)c1O	4260 nM	4680 nM	7410 nM	5010 nM	3630 nM	
COc1ccc(/C=C\c2cc(OC)c(OC)c(OC)c2)c(NC(=O)c2cn(Cc3cc(OC)c(OC)c(OC)c3)nn2)c1O	2400 nM	1700 nM	5130 nM	770 nM	830 nM	
CC(=O)O[C@H]1C(=O)[C@@]2(C)[C@H]([C@H](OC(=O)c3ccccc3)[C@]3(O)C[C@H](OC(=O)[C@H](O)[C@@H](NC(=O)c4ccccc4)c4ccccc4)C(C)=C1C3(C)C)[C@]1(OC(C)=O)CO[C@@H]1C[C@@H]2O						Activity (Tubulin (Homo sapiens) [2]): inactive
COc1cc(/C=C\c2cc(OC)c(OC)c(OC)c2)cc(NC(=O)c2cn(Cc3cccc(Oc4ccccc4)c3)nn2)c1OC	4260 nM	3990 nM	6610 nM	5880 nM	2680 nM	
COc1cc(/C=C\c2cc(OC)c(OC)c(OC)c2)cc(NC(=O)c2cn(Cc3cc(OC)c(OC)c(OC)c3)nn2)c1OC	1380 nM	3390 nM	4760 nM	720 nM	181 nM	
COc1ccc(Cn2cc(C(=O)Nc3cc(/C=C\c4cc(OC)c(OC)c(OC)c4)cc(OC)c3OC)nn2)cc1	818 nM	98 nM	1700 nM	81 nM	44 nM	Activity (A549 [3]): 7.84%; fold change (FC) (A549 [4]): 3; Activity (A549 [5]): Active; Activity (A549 [6]): 62.01%; Activity (Tubulin (Homo sapiens) [2]): Active; Activity (A549 [7]): Active; Activity (A549 [8]): 21.37%; Activity (A549 [9]): 7.9%; Activity (A549 [10]): Active; IC50 (Tubulin): 950 nM; Activity (A549 [11]): Active; fold change (FC) (A549 [12]): 3; Activity (A549 [13]): 26.63%; Activity (A549 [14]): Active; Activity (A549 [15]): 3.46%; Activity (A549 [16]): Active; inhibition (Tubulin (Homo sapiens) [17]): 70.9%; Activity (A549 [18]): Active; Activity (A549 [19]): 1.2%; Activity (A549 [20]): 69.59%
COc1ccc(/C=C\c2cc(OC)c(OC)c(OC)c2)cc1O [COMBRETASTATIN A4]			5 nM	18 nM	52 nM	Activity (A549 [6]): 61.32%; Activity (Tubulin (Homo sapiens) [2]): Active; Activity (A549 [9]): 8.09%; Activity (A549 [13]): 26.48%; Activity (A549 [14]): Active; Activity (A549 [15]): 4.11%
COc1cccc(Cn2cc(C(=O)Nc3cc(/C=C\c4cc(OC)c(OC)c(OC)c4)ccc3OC)nn2)c1	1610 nM	1800 nM	5270 nM	1140 nM	1860 nM	
COc1ccc(/C=C\c2cc(OC)c(OC)c(OC)c2)cc1NC(=O)c1cn(Cc2ccc(F)cc2)nn1	597 nM	58 nM	1660 nM	68 nM	53 nM	Activity (A549 [3]): 5.49%; fold change (FC) (A549 [4]): 3; Activity (A549 [5]): Active; Activity (A549 [6]): 61.99%; Activity (Tubulin (Homo sapiens) [2]): Active; Activity (A549 [7]): Active; Activity (A549 [8]): 17.57%; Activity (A549 [9]): 7.93%; Activity (A549 [10]): Active; IC50 (Tubulin): 1160 nM; Activity (A549 [11]): Active; fold change (FC) (A549 [12]): 3; Activity (A549 [13]): 25.73%; Activity (A549 [14]): Active; Activity (A549 [15]): 4.36%; Activity (A549 [16]): Active; inhibition (Tubulin (Homo sapiens) [17]): 66.8%; Activity (A549 [18]): Active; Activity (A549 [19]): 1.52%; Activity (A549 [20]): 75.42%
COc1ccc(/C=C\c2cc(OC)c(OC)c(OC)c2)c(NC(=O)c2cn(Cc3ccc(F)cc3)nn2)c1O	1860 nM	354 nM	3390 nM	330 nM	568 nM	
COc1cccc(Cn2cc(C(=O)Nc3cc(/C=C\c4cc(OC)c(OC)c(OC)c4)cc(OC)c3OC)nn2)c1	1270 nM	513 nM	2890 nM	570 nM	406 nM	
COc1ccc(Cn2cc(C(=O)Nc3cc(/C=C\c4cc(OC)c(OC)c(OC)c4)ccc3OC)nn2)cc1	3720 nM	2080 nM	3310 nM	2950 nM	2140 nM	
